*1 amine or outer side, *2 acyl side, *3 side chain or, on linkers, in order; H or OH if unused. Where a SMILES comes first, the peptide text is derived from it. [ ]: non-standard residue; d: D form. The star is where a group is joined. Phe(4-NH(5-NH2triazol-3-yl)) = Nc1nc(Nc2ccc(C[C@H](N)C(=O)O)cc2)n[nH]1; X1 = Nc1nc(Nc2ccc(C[C@@H](N[*:1])C(=O)[*:2])cc2)n[nH]1; dPhe(4-NHCONH2) = NC(=O)Nc1ccc(C[C@@H](N)C(=O)O)cc1; Dihydroorotyl(S) = O=C1C[C@@H](C(=O)*)NC(=O)N1; dPhe(4-Cl) = N[C@H](Cc1ccc(Cl)cc1)C(=O)O; Phe(4-NH2) = Nc1ccc(C[C@H](N)C(=O)O)cc1; d2Nal = N[C@H](Cc1ccc2ccccc2c1)C(=O)O; Lys(iPr) = CC(C)NCCCC[C@H](N)C(=O)O; d3Pal = N[C@H](Cc1cccnc1)C(=O)O
target: T1, Gonadotropin-releasing hormone receptor (Homo sapiens, UniProt P30968); assay: Antagonism of GnRH response in HEK293 cells expressing human GnRH receptor; assay type: functional, cell-based; conditions: not given
T1 sequence (P30968 whole entry): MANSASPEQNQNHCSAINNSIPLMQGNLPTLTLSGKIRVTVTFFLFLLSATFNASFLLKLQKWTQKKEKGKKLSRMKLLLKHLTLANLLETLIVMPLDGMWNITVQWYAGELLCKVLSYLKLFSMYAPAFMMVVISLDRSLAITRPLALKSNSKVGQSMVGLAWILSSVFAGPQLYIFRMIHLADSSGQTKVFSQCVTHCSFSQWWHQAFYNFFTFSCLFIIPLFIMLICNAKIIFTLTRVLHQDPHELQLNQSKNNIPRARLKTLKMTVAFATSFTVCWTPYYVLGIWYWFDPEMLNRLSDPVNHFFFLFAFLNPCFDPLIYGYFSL
In short: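 HEK293 cells stably carrying cloned human GnRH receptor and luciferase reporter under LH α-subunit promoter; cultured in phenol red-free DMEM, 10% FBS, G418 0.4 mg/mL; plated 5×10^4 cells/well, overnight 37 °C. Compound (11 half-log concentrations, duplicate, 1% DMSO) preincubated 10 min, then GnRH 1 nM final, ≥5 h; luminescence read; % of control cps (blank-subtracted) gives IC50.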

IC50	SMILES
2.11 nM	C#CC[C@H](NC(=O)[C@@H](Cc1ccc(NC(N)=O)cc1)NC(=O)[C@H](Cc1ccc(NC(=O)[C@@H]2CC(=O)NC(=O)N2)cc1)NC(=O)[C@H](CO)NC(=O)[C@@H](Cc1cccnc1)NC(=O)[C@@H](Cc1ccc(Cl)cc1)NC(=O)[C@@H](Cc1ccc2ccccc2c1)NC(C)=O)C(=O)N[C@@H](CCCCNC(C)C)C(=O)N1CCC[C@H]1C(=O)N[C@H](C)C(N)=O
10.6 nM	CC(=O)N[C@H](Cc1ccc2ccccc2c1)C(=O)N[C@H](Cc1ccc(Cl)cc1)C(=O)N[C@H](Cc1cccnc1)C(=O)N[C@@H](CO)C(=O)N[C@@H](Cc1ccc(NC(=O)[C@@H]2CC(=O)NC(=O)N2)cc1)C(=O)N[C@H](Cc1ccc(NC(N)=O)cc1)C(=O)N[C@@H](Cc1c[nH]cn1)C(=O)N[C@@H](CCCCNC(C)C)C(=O)N1CCC[C@H]1C(=O)N[C@H](C)C(N)=O
1.72 nM	CC(=O)N[C@H](Cc1ccc2ccccc2c1)C(=O)N[C@H](Cc1ccc(Cl)cc1)C(=O)N[C@H](Cc1cccnc1)C(=O)N[C@@H](CO)C(=O)N[C@@H](Cc1ccc(NC(=O)[C@@H]2CC(=O)NC(=O)N2)cc1)C(=O)N[C@H](Cc1ccc(NC(N)=O)cc1)C(=O)N[C@@H](CC(C)C)C(=O)N[C@@H](CCCNC(C)C)C(=O)N1CCC[C@H]1C(=O)N[C@H](C)C(N)=O
1.47 nM	CC(=O)N[C@H](Cc1ccc2ccccc2c1)C(=O)N[C@H](Cc1ccc(Cl)cc1)C(=O)N[C@H](Cc1cccnc1)C(=O)N[C@@H](CO)C(=O)N[C@@H](Cc1ccc(NC(=O)[C@@H]2CC(=O)NC(=O)N2)cc1)C(=O)N[C@H](Cc1ccc(NC(N)=O)cc1)C(=O)N(C)[C@@H](CC(C)C)C(=O)N[C@@H](CCCCNC(C)C)C(=O)N1CCC[C@H]1C(=O)N[C@H](C)C(N)=O
52.2 nM	CC(=O)N[C@H](Cc1ccc2ccccc2c1)C(=O)N[C@H](Cc1ccc(Cl)cc1)C(=O)N[C@H](Cc1cccnc1)C(=O)N[C@@H](CO)C(=O)N[C@@H](Cc1ccc(NC(=O)[C@@H]2CC(=O)NC(=O)N2)cc1)C(=O)N[C@H](Cc1ccc(NC(N)=O)cc1)C(=O)N[C@@H](CC(C)C)C(=O)N(C)[C@@H](CCCCNC(C)C)C(=O)N1CCC[C@H]1C(=O)N[C@H](C)C(N)=O
25.8 nM	CNC(=O)C[C@H](NC(=O)[C@@H](Cc1ccc(NC(N)=O)cc1)NC(=O)[C@H](Cc1ccc(NC(=O)[C@@H]2CC(=O)NC(=O)N2)cc1)NC(=O)[C@H](CO)NC(=O)[C@@H](Cc1cccnc1)NC(=O)[C@@H](Cc1ccc(Cl)cc1)NC(=O)[C@@H](Cc1ccc2ccccc2c1)NC(C)=O)C(=O)N[C@@H](CCCCNC(C)C)C(=O)N1CCC[C@H]1C(=O)N[C@H](C)C(N)=O
1.5 nM	CC(=O)N[C@H](Cc1ccc2ccccc2c1)C(=O)N[C@H](Cc1ccc(Cl)cc1)C(=O)N[C@H](Cc1cccnc1)C(=O)N[C@@H](CO)C(=O)N[C@@H](Cc1ccc(NC(=O)[C@@H]2CC(=O)NC(=O)N2)cc1)C(=O)N[C@H](Cc1ccc(NC(N)=O)cc1)C(=O)N[C@@H](CC(C)C)C(=O)N[C@@H](CCCCNC1CCCCC1)C(=O)N1CCC[C@H]1C(=O)N[C@H](C)C(N)=O
48.9 nM	CC(=O)N[C@H](Cc1ccc2ccccc2c1)C(=O)N[C@H](Cc1ccc(Cl)cc1)C(=O)N[C@H](Cc1cccnc1)C(=O)N[C@@H](CO)C(=O)N[C@@H](Cc1ccc(NC(=O)[C@@H]2CC(=O)NC(=O)N2)cc1)C(=O)N[C@H](Cc1ccc(NC(N)=O)cc1)C(=O)N[C@@H](CC(=O)N(C)C)C(=O)N[C@@H](CCCCNC(C)C)C(=O)N1CCC[C@H]1C(=O)N[C@H](C)C(N)=O
1.38 nM	CC(=O)N[C@H](Cc1ccc2ccccc2c1)C(=O)N[C@H](Cc1ccc(Cl)cc1)C(=O)N[C@H](Cc1cccnc1)C(=O)N[C@@H](CO)C(=O)N[C@@H](Cc1ccc(NC(=O)[C@@H]2CC(=O)NC(=O)N2)cc1)C(=O)N[C@H](Cc1ccc(NC(N)=O)cc1)C(=O)N[C@@H](CC(C)C)C(=O)N[C@@H](CCCNC(=O)CNC(C)C)C(=O)N1CCC[C@H]1C(=O)N[C@H](C)C(N)=O
178 nM	CC(=O)N[C@H](Cc1ccc2ccccc2c1)C(=O)N[C@H](Cc1ccc(Cl)cc1)C(=O)N[C@H](Cc1cccnc1)C(=O)N[C@@H](CO)C(=O)N[C@@H](Cc1ccc(NC(=O)[C@@H]2CC(=O)NC(=O)N2)cc1)C(=O)N[C@H](Cc1ccc(NC(N)=O)cc1)C(=O)N[C@@H](CS)C(=O)N[C@@H](CCCCNC(C)C)C(=O)N1CCC[C@H]1C(=O)N[C@H](C)C(N)=O
1.85 nM	CC(=O)N[C@H](Cc1ccc2ccccc2c1)C(=O)N[C@H](Cc1ccc(Cl)cc1)C(=O)N[C@H](Cc1cccnc1)C(=O)N[C@@H](CO)C(=O)N[C@@H](Cc1ccc(NC(=O)[C@@H]2CC(=O)NC(=O)N2)cc1)C(=O)N(C)[C@H](Cc1ccc(NC(N)=O)cc1)C(=O)N[C@@H](CC(C)C)C(=O)N[C@@H](CCCCNC(C)C)C(=O)N1CCC[C@H]1C(=O)N[C@H](C)C(N)=O
2.71 nM	CC(=O)N[C@H](Cc1ccc2ccccc2c1)C(=O)N[C@H](Cc1ccc(Cl)cc1)C(=O)N[C@H](CNCc1ccccn1)C(=O)N[C@@H](CO)C(=O)N[C@@H](Cc1ccc(NC(=O)[C@@H]2CC(=O)NC(=O)N2)cc1)C(=O)N[C@H](Cc1ccc(NC(N)=O)cc1)C(=O)N[C@@H](CC(C)C)C(=O)N[C@@H](CCCCNC(C)C)C(=O)N1CCC[C@H]1C(=O)N[C@H](C)C(N)=O
9.18 nM	CC(=O)N[C@H](Cc1ccc2ccccc2c1)C(=O)N[C@H](Cc1ccc(Cl)cc1)C(=O)N[C@H](Cc1cccnc1)C(=O)N[C@@H](CO)C(=O)N[C@@H](Cc1ccc(NC(=O)[C@@H]2CC(=O)NC(=O)N2)cc1)C(=O)N[C@H](Cc1ccc(NC(N)=O)cc1)C(=O)N[C@@H](CC(N)=O)C(=O)N[C@@H](CCCCNC(C)C)C(=O)N1CCC[C@H]1C(=O)N[C@H](C)C(N)=O
2.85 nM	CC(=O)N[C@H](Cc1ccc2ccccc2c1)C(=O)N[C@H](Cc1ccc(Cl)cc1)C(=O)N[C@H](Cc1cccnc1)C(=O)N[C@@H](CO)C(=O)N[C@@H](Cc1ccc(NC(=O)[C@@H]2CC(=O)NC(=O)N2)cc1)C(=O)N[C@H](Cc1ccc(NC(N)=O)cc1)C(=O)N[C@@H](Cc1ccc(O)cc1)C(=O)N[C@@H](CCCCNC(C)C)C(=O)N1CCC[C@H]1C(=O)N[C@H](C)C(N)=O
1.98 nM	CC(=O)N[C@H](Cc1ccc2ccccc2c1)C(=O)N[C@H](Cc1ccc(Cl)cc1)C(=O)N[C@H](Cc1cccnc1)C(=O)N[C@@H](CO)C(=O)N[C@@H](Cc1ccc(NC(=O)[C@@H]2CC(=O)NC(=O)N2)cc1)C(=O)N[C@H](Cc1ccc(NC(N)=O)cc1)C(=O)N[C@@H](CC(C)C)C(=O)N[C@@H](CNC(=O)CCNC(C)C)C(=O)N1CCC[C@H]1C(=O)N[C@H](C)C(N)=O
1.64 nM	CC(=O)N[C@H](Cc1ccc2ccccc2c1)C(=O)N[C@H](Cc1ccc(Cl)cc1)C(=O)N[C@H](Cc1cccnc1)C(=O)N[C@@H](CO)C(=O)N[C@@H](Cc1ccc(NC(=O)[C@@H]2CC(=O)NC(=O)N2)cc1)C(=O)N[C@H](Cc1ccc(NC(N)=O)cc1)C(=O)N[C@@H](CC(C)C)C(=O)N[C@@H](CCCCNC(C)C)C(=O)N1CCC[C@H]1C(=O)N[C@H](C)C(N)=O [DEGARELIX] (Ac-[d2Nal][dPhe(4-Cl)][d3Pal]S[Phe(4-NH2)](Dihydroorotyl(S))[dPhe(4-NHCONH2)]L[Lys(iPr)]P[dA]-NH2)
1.4 nM	CC(=O)N[C@H](Cc1ccc2ccccc2c1)C(=O)N[C@H](Cc1ccc(Cl)cc1)C(=O)N[C@H](Cc1cccnc1)C(=O)N[C@@H](CO)C(=O)N[C@@H](Cc1ccc(Nc2n[nH]c(N)n2)cc1)C(=O)N[C@H](Cc1ccc(Nc2n[nH]c(N)n2)cc1)C(=O)N[C@@H](CC(C)C)C(=O)N[C@@H](CCCCNC(C)C)C(=O)N1CCC[C@H]1C(=O)N[C@H](C)C(N)=O [PRAZARELIX ACETATE] (Ac-[d2Nal][dPhe(4-Cl)][d3Pal]S[Phe(4-NH(5-NH2triazol-3-yl))][X1]L[Lys(iPr)]P[dA]-NH2)

same assay, conditions: hek293

IC50	SMILES
2.01 nM	CC(=O)N[C@H](Cc1ccc2ccccc2c1)C(=O)N[C@H](Cc1ccc(Cl)cc1)C(=O)N[C@H](Cc1cccnc1)C(=O)N[C@@H](CO)C(=O)N[C@@H](Cc1ccc(NC(=O)[C@@H]2CC(=O)NC(=O)N2)cc1)C(=O)N[C@H](Cc1ccc(NC(N)=O)cc1)C(=O)N[C@@H](CC(C)C)C(=O)N[C@@H](CN[C@H](C(=O)O)C1CCCCC1)C(=O)N1CCC[C@H]1C(=O)N[C@H](C)C(N)=O
5.31 nM	CC(=O)N[C@H](Cc1ccc2ccccc2c1)C(=O)N[C@H](Cc1ccc(Cl)cc1)C(=O)N[C@H](CN(Cc1ccccn1)Cc1ccccn1)C(=O)N[C@@H](CO)C(=O)N[C@@H](Cc1ccc(NC(=O)[C@@H]2CC(=O)NC(=O)N2)cc1)C(=O)N[C@H](Cc1ccc(NC(N)=O)cc1)C(=O)N[C@@H](CC(C)C)C(=O)N[C@@H](CCCCNC(C)C)C(=O)N1CCC[C@H]1C(=O)N[C@H](C)C(N)=O
1.77 nM	CC(=O)N[C@H](Cc1ccc2ccccc2c1)C(=O)N[C@H](Cc1ccc(Cl)cc1)C(=O)N[C@@H](Cc1cccnc1)C(=O)N[C@@H](CO)C(=O)N[C@@H](Cc1ccc(NC(=O)[C@@H]2CC(=O)NC(=O)N2)cc1)C(=O)N[C@@H](Cc1ccc(NC(N)=O)cc1)C(=O)N[C@@H](CC(C)C)C(=O)N[C@@H](CCNC(C(=O)O)C1CCCCC1)C(=O)N1CCC[C@H]1C(=O)N[C@H](C)C(N)=O (some centres not stated)
3.79 nM	CC(=O)N[C@H](Cc1ccc2ccccc2c1)C(=O)N[C@H](Cc1ccc(Cl)cc1)C(=O)N[C@H](CCNCc1ccccn1)C(=O)N[C@@H](CO)C(=O)N[C@@H](Cc1ccc(NC(=O)[C@@H]2CC(=O)NC(=O)N2)cc1)C(=O)N[C@H](Cc1ccc(NC(N)=O)cc1)C(=O)N[C@@H](CC(C)C)C(=O)N[C@@H](CCCCNC(C)C)C(=O)N1CCC[C@H]1C(=O)N[C@H](C)C(N)=O
1.77 nM	CC(=O)N[C@H](Cc1ccc2ccccc2c1)C(=O)N[C@H](Cc1ccc(Cl)cc1)C(=O)N[C@@H](Cc1cccnc1)C(=O)N[C@@H](CO)C(=O)N[C@@H](Cc1ccc(NC(=O)[C@@H]2CC(=O)NC(=O)N2)cc1)C(=O)N[C@@H](Cc1ccc(NC(N)=O)cc1)C(=O)N[C@@H](CC(C)C)C(=O)N[C@@H](CCCNC(=O)[C@H]1CC(=O)NC(=O)N1)C(=O)N1CCC[C@H]1C(=O)N[C@H](C)C(N)=O

Reference: ChEMBL document CHEMBL1140331, “Iterative approach to the discovery of novel degarelix analogues: substitutions at positions 3, 7, and 8. Part II” (J Med Chem, 2005)
